We go through one compound from ChEMBL document CHEMBL1127053, “3,4-Dimethyl-4-(3-hydroxyphenyl)piperidines: opioid antagonists with potent anorectant activity” (J Med Chem, 1993).

In one assay the target is D(2) dopamine receptor (Rattus norvegicus, UniProt P61169). The assay can be described thus: Tested for affinity against dopamine D2 receptor using […] in rat brain. The format is tissue-based.
The subject of another assay is Rattus norvegicus. The assay can be described thus: Tested for concentration required to reduce the food consumption by 20 % subcutaneously. Format: functional. Conditions: Rattus norvegicus, sc; read-out: ED50. Put shortly:
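Obese Zucker rats, 3-4 months old, trained to eat only 8 am-4 pm. Groups of 4 (2 male, 2 female), with one saline control group daily. Compound in saline with 10% DMSO, given sc on 3 consecutive days, typical doses 5.0-0.08 mg/kg (0.02-20 in some cases). Intake measured over the first 4 h. ED20 from regression of the linear portion of the dose-response curve.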

For a further assay, the target named is D(1A) dopamine receptor (Rattus norvegicus, UniProt P18901). The assay can be described thus: Tested for affinity against dopamine D1 receptor using [3H]SCH-23,390 in rat brain. Format: tissue-based.
Another assay addresses Dopamine receptor. Nature of the assay: Tested for affinity against dopamine autoreceptor using [3H]apomorphine in rat brain. The format is tissue-based.
For another assay, the target named is Adrenergic receptor beta (Rattus norvegicus, UniProt P18090+P10608+P26255). The assay can be described thus: Tested for affinity against beta-adrenergic using [3H]dihydroalprenolol in rat brain. The format is tissue-based. Put shortly: (§1)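 Radioligand binding in cortical membranes from male Sprague-Dawley rats (110-150 g). Ligands: [3H]serotonin for 5-HT1, [3H]QNB for muscarinic, [3H]WB4101 for α1, [3H]clonidine for α2, [3H]dihydroalprenolol for β-adrenergic.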

The nature of assay [1]: Tested for affinity against phencyclidine using [3H]phencyclidine in rat brain. The format is tissue-based.
The target in assay [2] is Delta-type opioid receptor (Rattus norvegicus, UniProt P33533). The assay can be described thus: Binding affinity towards delta-opioid receptor by displacement of [3H]DADL in rat brain homogenates. The format is tissue-based. Put shortly: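 Radioligand displacement. Kappa: [3H]EKC, guinea pig cortex, with fentanyl and DADL added to block mu/delta binding. Delta: [3H]DADL, rat brain homogenate.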
For orientation: In a radioligand displacement assay an active substance lowers the binding of a labelled ligand.

Assay [3] deals with T1, Adrenergic receptor alpha-2 (Rattus norvegicus, UniProt P22086+P19328+P22909).
T1 sequence (P22086 whole entry): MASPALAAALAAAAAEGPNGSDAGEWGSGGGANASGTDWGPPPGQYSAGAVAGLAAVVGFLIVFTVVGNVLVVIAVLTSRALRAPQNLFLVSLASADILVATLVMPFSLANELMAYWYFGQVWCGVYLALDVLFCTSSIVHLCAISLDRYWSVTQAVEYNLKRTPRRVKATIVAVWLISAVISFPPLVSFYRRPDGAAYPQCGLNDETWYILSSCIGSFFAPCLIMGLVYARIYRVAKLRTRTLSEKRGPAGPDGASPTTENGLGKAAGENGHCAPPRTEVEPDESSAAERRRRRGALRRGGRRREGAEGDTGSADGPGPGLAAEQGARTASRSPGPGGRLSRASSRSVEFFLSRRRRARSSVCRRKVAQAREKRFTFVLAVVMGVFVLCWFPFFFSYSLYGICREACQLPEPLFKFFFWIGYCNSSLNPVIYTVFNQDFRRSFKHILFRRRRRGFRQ
T1 sequence (P19328 whole entry): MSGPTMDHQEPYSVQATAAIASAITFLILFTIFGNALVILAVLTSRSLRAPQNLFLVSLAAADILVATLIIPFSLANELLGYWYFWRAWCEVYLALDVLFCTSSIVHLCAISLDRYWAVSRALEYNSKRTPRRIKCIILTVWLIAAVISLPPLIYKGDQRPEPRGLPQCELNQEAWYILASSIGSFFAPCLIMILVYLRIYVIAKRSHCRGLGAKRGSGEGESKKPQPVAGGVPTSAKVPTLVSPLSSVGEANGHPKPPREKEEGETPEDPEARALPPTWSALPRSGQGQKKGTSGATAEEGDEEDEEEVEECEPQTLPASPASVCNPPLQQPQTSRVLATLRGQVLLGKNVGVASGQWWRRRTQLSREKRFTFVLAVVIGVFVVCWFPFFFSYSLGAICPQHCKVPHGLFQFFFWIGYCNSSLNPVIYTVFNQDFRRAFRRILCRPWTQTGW
T1 sequence (P22909 whole entry): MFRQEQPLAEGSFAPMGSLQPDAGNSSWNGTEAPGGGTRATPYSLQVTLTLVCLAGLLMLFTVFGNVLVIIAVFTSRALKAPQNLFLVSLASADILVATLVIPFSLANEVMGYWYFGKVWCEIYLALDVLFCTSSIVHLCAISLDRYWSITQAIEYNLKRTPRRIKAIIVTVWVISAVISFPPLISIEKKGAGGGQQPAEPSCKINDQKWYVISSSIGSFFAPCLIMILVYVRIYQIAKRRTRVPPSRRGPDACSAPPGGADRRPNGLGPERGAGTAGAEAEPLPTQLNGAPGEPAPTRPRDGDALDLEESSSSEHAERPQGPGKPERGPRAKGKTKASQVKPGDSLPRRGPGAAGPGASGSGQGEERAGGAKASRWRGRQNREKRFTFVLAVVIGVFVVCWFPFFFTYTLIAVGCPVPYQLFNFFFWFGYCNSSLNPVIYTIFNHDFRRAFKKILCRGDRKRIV
The assay can be described thus: Tested for affinity against alpha-2-adrenergic using [3H]clonidine in rat brain. The format is tissue-based. Put shortly:
as §1

Assay [4] deals with Kappa-type opioid receptor (Mus musculus) (UniProt P33534). Nature of the assay: Antagonist activity towards U50 488 induced kappa opioid receptor by mouse writhing assay at 2.5 mg/kg subcutaneously. Format: functional, organism-based. The arrangement: dose 2.5 mg/kg. Put shortly:
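Mouse acetic acid writhing: 0.6% acetic acid ip, writhes counted for 10 min starting 5 min after injection. 5 mice/point, ≥5 doses varied 2-fold, each mouse used once. AD50 = antagonist dose reducing agonist-induced writhing inhibition to 50%.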

The target in assay [5] is Kappa-type opioid receptor (Rattus norvegicus) (UniProt P34975). The assay can be described thus: Antagonism of bremazocine induced kappa receptor diuresis in rats at a concentration of 0.08 mg/kg subcutaneously. The format is functional, organism-based. The arrangement: dose 0.08 mg/kg. The essentials: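 Male Long-Evans hooded rats (350-500 g), reused no more than twice weekly. Bremazocine 0.08 mg/kg sc, test antagonist sc on the opposite side without delay. Rats housed in metabolism cages; urine volume recorded at 2 and 5 h. 3 rats/dose, doses varied 2-fold. AD50 = dose reducing cumulative 5-h induced urination by 50%.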

The target in assay [6] is Mu-type opioid receptor (Mus musculus) (UniProt P42866). The assay can be described thus: Antagonistic activity towards morphine induced mu-opioid receptor by mouse writhing assay at 1.25 mg/kg subcutaneously. Format: functional, organism-based. Also noted: dose 1.25 mg/kg. Put shortly: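 Mouse acetic acid writhing: 0.6% acetic acid ip, writhes counted for 10 min starting 5 min after injection. Agonist (morphine 1.25 mg/kg or U50,488 2.5 mg/kg) and antagonist given sc 20 min before acid. 5 mice/point, ≥5 doses varied 2-fold, each mouse used once. AD50 = antagonist dose reducing agonist-induced writhing inhibition to 50%.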
In general terms: Writhing tests count abdominal constrictions after an irritant is injected.

Assay [7] deals with Muscarinic acetylcholine receptor. Nature of the assay: Tested for affinity against muscarinic acetylcholine using [3H]quinuclidinyl benzylate in rat brain. The format is tissue-based. Put shortly:
as §1

A short description of assay [8]: Tested for affinity against serotonin 5-HT1 receptor using [3H]5-HT in rat brain. Format: tissue-based. Put shortly:
as §1

Assay [9] has as its target Kappa-type opioid receptor (Cavia porcellus) (UniProt P41144). The settings on record: Ileum, 2 nM.
In assay [10] the target is Mu-type opioid receptor (Cavia porcellus) (UniProt P97266). The settings on record: Ileum, 2 nM.

A value given as a limit tells only on which side of the number the result lay.

Sequence of Kappa-type opioid receptor (Rattus norvegicus) (P34975 whole entry): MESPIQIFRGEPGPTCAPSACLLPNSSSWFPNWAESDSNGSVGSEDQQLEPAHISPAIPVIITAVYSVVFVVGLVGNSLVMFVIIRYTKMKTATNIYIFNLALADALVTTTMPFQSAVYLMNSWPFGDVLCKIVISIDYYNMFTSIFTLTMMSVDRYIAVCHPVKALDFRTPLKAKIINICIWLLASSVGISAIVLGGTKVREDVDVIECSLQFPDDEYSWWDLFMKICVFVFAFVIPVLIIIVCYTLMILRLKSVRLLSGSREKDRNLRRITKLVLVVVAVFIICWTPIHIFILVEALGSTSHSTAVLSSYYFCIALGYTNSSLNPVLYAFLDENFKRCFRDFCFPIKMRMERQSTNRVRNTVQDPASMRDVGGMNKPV
Sequence of Mu-type opioid receptor (Cavia porcellus) (P97266 whole entry): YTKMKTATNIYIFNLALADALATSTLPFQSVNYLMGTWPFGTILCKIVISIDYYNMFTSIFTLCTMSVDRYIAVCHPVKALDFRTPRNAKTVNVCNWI
Sequence of Delta-type opioid receptor (P33533 whole entry): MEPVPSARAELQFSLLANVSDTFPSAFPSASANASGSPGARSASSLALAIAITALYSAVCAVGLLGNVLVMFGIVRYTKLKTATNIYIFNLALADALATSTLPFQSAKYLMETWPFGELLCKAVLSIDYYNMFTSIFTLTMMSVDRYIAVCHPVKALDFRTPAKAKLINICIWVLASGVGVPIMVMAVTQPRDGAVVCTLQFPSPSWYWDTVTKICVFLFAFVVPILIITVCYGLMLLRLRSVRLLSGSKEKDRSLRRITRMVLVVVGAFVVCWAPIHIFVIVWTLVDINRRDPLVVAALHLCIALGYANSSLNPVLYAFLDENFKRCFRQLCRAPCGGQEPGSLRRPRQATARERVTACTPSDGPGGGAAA
Sequence of D(1A) dopamine receptor (P18901 whole entry): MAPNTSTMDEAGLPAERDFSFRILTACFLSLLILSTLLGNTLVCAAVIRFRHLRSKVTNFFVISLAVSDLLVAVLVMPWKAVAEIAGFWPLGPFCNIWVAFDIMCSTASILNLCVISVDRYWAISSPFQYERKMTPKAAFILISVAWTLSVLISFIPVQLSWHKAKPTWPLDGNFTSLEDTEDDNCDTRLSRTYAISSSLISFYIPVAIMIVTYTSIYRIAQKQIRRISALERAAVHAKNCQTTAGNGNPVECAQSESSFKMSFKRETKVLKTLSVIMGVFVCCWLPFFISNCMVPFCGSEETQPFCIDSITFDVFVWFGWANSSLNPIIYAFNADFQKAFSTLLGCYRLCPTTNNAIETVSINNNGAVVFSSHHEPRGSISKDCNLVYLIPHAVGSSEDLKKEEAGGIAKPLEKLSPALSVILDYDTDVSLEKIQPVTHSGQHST
Sequence of Kappa-type opioid receptor (Mus musculus) (P33534 whole entry): as the sequence (P34975 whole entry) above, with E11D, A17S, P51S, V308A counted along it
Sequence of D(2) dopamine receptor (P61169 whole entry): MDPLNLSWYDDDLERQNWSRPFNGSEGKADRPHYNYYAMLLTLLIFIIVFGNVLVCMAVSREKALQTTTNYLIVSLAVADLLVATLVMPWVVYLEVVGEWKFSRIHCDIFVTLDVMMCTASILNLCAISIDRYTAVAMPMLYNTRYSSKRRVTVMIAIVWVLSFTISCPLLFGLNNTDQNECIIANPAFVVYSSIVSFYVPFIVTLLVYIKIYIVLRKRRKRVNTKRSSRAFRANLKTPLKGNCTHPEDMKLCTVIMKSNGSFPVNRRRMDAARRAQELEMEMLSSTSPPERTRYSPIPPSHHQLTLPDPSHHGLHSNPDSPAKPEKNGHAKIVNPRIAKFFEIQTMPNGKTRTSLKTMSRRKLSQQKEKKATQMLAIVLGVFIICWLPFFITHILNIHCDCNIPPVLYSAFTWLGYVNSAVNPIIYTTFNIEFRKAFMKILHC
Sequence of Mu-type opioid receptor (Mus musculus) (P42866 whole entry): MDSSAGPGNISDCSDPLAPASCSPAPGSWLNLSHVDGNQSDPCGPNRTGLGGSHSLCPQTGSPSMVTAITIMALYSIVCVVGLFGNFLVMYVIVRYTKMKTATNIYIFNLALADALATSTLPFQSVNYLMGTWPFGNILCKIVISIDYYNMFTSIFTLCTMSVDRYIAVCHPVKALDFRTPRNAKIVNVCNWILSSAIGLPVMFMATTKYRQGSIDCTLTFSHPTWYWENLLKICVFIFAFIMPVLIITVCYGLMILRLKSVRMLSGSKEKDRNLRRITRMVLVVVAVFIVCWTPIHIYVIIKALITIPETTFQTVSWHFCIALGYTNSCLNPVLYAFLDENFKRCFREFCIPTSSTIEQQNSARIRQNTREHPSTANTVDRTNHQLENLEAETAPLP
Sequence of Kappa-type opioid receptor (Cavia porcellus) (P41144 whole entry): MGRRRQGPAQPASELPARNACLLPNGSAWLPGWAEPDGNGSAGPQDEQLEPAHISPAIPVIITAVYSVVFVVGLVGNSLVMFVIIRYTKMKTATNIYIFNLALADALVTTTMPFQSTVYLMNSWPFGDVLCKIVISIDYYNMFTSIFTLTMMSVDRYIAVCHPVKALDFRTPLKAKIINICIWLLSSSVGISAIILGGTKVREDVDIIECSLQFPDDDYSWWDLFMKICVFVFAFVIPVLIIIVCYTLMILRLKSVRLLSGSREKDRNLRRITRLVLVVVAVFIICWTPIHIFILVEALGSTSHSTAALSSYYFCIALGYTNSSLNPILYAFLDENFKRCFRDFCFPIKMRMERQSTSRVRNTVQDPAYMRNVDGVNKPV

One may read the IC50 as the concentration at which inhibition is half-maximal. One may read the ED50 as the dose that gives a 50% effect, or the effect in half of the subjects. By Ki is commonly meant the equilibrium dissociation constant of an inhibitor or competing ligand from its target. `C[C@H]1CN(CC[C@H](O)C2CCCCC2)CC[C@@]1(C)c1cccc(O)c1`: the concentration for half-maximal inhibition (IC50) on D(2) dopamine receptor is greater than 1000 nM; against D(1A) dopamine receptor, greater than 1000 nM; at Dopamine receptor, greater than 1000 nM; against Adrenergic receptor beta it was greater than 5000 nM; in [1], greater than 1000 nM; in [3] it was greater than 5000 nM. The IC50 in assay [7] was greater than 10000 nM; in assay [8] it was greater than 1000 nM. The ED50 with Rattus norvegicus is 0.04 mg/kg. Affinity in assay [2] was put at a Ki of 5.2 nM. Besides, the AD50 came to 0.05 mg/kg in assay [4], 0.38 mg/kg in [5] and 0.015 mg/kg in [6]. Moreover, the Ke in [9] was determined as 0.31 nM; in [10], 0.24 nM.
